Experimental data pooled from the literature.
Target: Mitogen-activated protein kinase kinase kinase 6 (MAP3K6, Homo sapiens, UniProt O95382)
One construct used (O95382 1-1288): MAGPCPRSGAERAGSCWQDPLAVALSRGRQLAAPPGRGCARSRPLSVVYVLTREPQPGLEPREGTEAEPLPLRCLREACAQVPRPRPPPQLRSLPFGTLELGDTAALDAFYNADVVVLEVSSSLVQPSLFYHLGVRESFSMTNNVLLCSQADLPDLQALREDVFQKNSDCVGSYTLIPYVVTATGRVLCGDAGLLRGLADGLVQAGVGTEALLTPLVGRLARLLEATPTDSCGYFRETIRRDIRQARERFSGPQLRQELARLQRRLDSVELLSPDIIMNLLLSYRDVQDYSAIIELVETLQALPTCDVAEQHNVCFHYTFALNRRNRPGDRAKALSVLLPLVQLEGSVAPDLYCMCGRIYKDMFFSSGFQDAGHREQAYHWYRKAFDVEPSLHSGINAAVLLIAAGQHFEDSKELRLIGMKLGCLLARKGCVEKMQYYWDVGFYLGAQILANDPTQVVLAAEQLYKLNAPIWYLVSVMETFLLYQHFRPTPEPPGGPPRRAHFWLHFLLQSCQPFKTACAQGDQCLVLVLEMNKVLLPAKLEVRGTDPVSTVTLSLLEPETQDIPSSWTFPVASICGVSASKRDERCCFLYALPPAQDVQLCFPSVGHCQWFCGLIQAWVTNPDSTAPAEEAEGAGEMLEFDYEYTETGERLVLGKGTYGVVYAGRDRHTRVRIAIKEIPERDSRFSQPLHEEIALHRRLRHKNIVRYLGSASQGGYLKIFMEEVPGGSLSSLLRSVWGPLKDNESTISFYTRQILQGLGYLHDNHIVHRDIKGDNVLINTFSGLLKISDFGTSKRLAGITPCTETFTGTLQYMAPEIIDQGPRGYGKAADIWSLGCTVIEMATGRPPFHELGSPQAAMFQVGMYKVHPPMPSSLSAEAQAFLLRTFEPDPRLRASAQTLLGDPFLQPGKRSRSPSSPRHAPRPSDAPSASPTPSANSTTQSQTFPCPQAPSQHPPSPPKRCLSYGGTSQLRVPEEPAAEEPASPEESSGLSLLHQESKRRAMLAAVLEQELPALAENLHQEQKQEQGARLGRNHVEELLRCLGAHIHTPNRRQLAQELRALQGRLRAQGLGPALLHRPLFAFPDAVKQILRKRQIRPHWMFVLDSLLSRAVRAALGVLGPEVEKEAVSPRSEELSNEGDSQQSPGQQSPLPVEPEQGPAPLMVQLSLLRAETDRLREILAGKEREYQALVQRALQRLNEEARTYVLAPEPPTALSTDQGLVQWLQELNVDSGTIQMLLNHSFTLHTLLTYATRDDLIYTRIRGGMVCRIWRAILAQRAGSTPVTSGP

Compound | observed | technique | concentration | remaining binding [%]
CN([C@@H]1CCc2c(CC(=O)O)c3cc(S(C)(=O)=O)ccc3n2C1)S(=O)(=O)c1ccc(F)cc1 | cell-free assay | competition with immobilised ligand | 1 µM | 89
O=C(NCC1CCOCC1)c1n[nH]cc1NC(=O)c1c(F)cccc1F | binding | competition with immobilised ligand | 1 µM | 77
N[C@@H]1CCN(c2nccc(-c3cnn4ncccc34)n2)C1 | binding |  | 1 µM | 57
Nc1ncc2c(n1)-c1c([nH]c3ccc(C#CC4CC4)cc13)CCCC2 | binding | competition with immobilised ligand | 1 µM | 98
COc1cnc(Nc2cccc(S(N)(=O)=O)c2)nc1N1CCN(c2ccccc2)CC1 | binding | competition with immobilised ligand | 1 µM | 93
C[C@@H]1CCN(c2nccc(-c3cnn4ncccc34)n2)C1 | binding |  | 1 µM | 55
CNC(=O)Nc1ccc2c(c1)CC[C@@]21OC(=O)N(CC(=O)N(Cc2ccc(F)cc2)[C@@H](C)C(F)(F)F)C1=O | cell-free assay | competition with immobilised ligand | 1 µM | 86
O=C(NCCCN1CCOCC1)c1ccc(Nc2nccc(-c3cc4ccccc4s3)n2)cc1 | binding | competition with immobilised ligand | 1 µM | 98
Cc1cnn2ncc(-c3ccnc(N(C)C)n3)c2c1 | binding |  | 1 µM | 81
FC(F)(F)Oc1cccc(-c2cnc3ccc(-c4ccncc4)nn23)c1 | cell-free assay | competition with immobilised ligand | 5 µM | 96
O=C(c1ccc(Nc2ncc(Cl)c(-c3ccc(Cl)s3)n2)cc1)N1CCC(N2CCCC2)CC1 | binding | competition with immobilised ligand | 1 µM | 66
CSc1cccnc1N1CCN(Cc2nc3ccccc3[nH]2)CC1 | cell-free assay | competition with immobilised ligand | 1 µM | 92
COc1cnc(Nc2cccc(S(N)(=O)=O)c2)nc1N1CCN(c2ccccc2)C(=O)C1 | binding | competition with immobilised ligand | 1 µM | 84
CC1CCCN1c1nccc(-c2cnn3ncccc23)n1 (stereo not shown) | binding |  | 1 µM | 100
CN([C@@H]1CCc2c(CC(=O)O)c3ccccc3n2C1)S(=O)(=O)c1ccc(F)cc1 | cell-free assay | competition with immobilised ligand | 1 µM | 80
O=C(c1ccc(Nc2ncc(Cl)c(-c3cc4ccccc4s3)n2)cc1)N1CCC(N2CCCC2)CC1 | binding | competition with immobilised ligand | 1 µM | 80
CNCc1ccccc1-c1csc([C@H](C)Nc2nc(C)nc3cc(OC)c(OC)cc23)c1 | cell-free assay | competition with immobilised ligand | 1 µM | 100
CN(C)c1nccc(-c2cnc3ncccn23)n1 | binding |  | 1 µM | 67
CO[C@@H](C)c1c(Nc2ccc([C@@H](N(C)C(=O)C3CCS(=O)(=O)CC3)C(F)(F)F)cc2)cnc2cc(Cl)nn12 | cell-free assay | competition with immobilised ligand | 1 µM | 100
CN(C)c1nccc(-c2cnn3ncccc23)n1 | binding |  | 1 µM | 74
CCS(=O)(=O)c1cc2cc(C[C@@](O)(CC(C)(C)c3ccc(F)cc3C(N)=O)C(F)(F)F)[nH]c2cn1 | cell-free assay | competition with immobilised ligand | 1 µM | 100
COc1ncc2cc3ccccc3nc2c1C#N | cell-free assay | competition with immobilised ligand | 5 µM | 100
